Measured values as given in ChEMBL document CHEMBL1138269, “Antimicrobial lexitropsins containing amide, amidine, and alkene linking groups” (J Med Chem, 2007).
Values after ≈ are worked out from the molar mass of the structure shown.

Legend:
Type in all cases: functional
Staphylococcus aureus [1] = assay: Antibacterial activity against methicillin-resistant Staphylococcus aureus clinical isolate 5
Procedure, shortened: (§1)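 Broth microdilution MIC against clinical S. aureus isolates (incl. MRSA), run per NCCLS guidelines in 96-well plates. Test sample dissolved in sterile water to a 200 µg mL-1 working concentration, then doubling dilutions in Mueller-Hinton broth. Incubated at 37 °C, growth read visually plus resazurin indicator. MIC reported in µg/mL.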

Staphylococcus aureus [2] = assay: Antibacterial activity against methicillin-resistant Staphylococcus aureus clinical isolate 3; procedure, shortened: as §1
Staphylococcus aureus [3] = assay: Antibacterial activity against methicillin-resistant Staphylococcus aureus clinical isolate 1; procedure, shortened: as §1
Candida albicans = assay: Antifungal activity against Candida albicans NCPF 3179; conditions: Candida albicans; read-out: MIC
Procedure, shortened: (§2)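 Antifungal microdilution in Sabouraud broth. Test sample at 200 µg mL-1 working solution in sterile water was serially doubled down successive rows. Incubation was at 25 °C, followed by visual growth check and addition of resazurin indicator. Read-out is MIC in µg mL-1.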

Staphylococcus aureus [4] = assay: Antibacterial activity against methicillin-sensitive Staphylococcus aureus NCTC 6571; conditions: Staphylococcus aureus, NCTC 6571; read-out: MIC
Procedure, shortened: (§3)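 Broth microdilution in Mueller-Hinton broth. Samples were dissolved in sterile water to 200 µg mL-1 as the working solution and doubling dilutions were made across rows. Plates were incubated at 37 °C and inspected visually, with resazurin added as growth indicator. MIC reported in µg mL-1.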

Staphylococcus aureus [5] = assay: Antibacterial activity against methicillin-resistant Staphylococcus aureus clinical isolate 4; procedure, shortened: as §1
[6] = tested on: Mycolicibacterium fortuitum; assay: Antibacterial activity against Mycobacterium fortuitum NCTC 10394; procedure, shortened: as §3
Staphylococcus aureus [7] = assay: Antibacterial activity against methicillin-resistant Staphylococcus aureus clinical isolate 2; procedure, shortened: as §1
Enterococcus faecalis = assay: Antibacterial activity against Streptococcus faecalis NCTC 775; conditions: Enterococcus faecalis, NCTC 775; read-out: MIC; procedure, shortened: as §3
Aspergillus niger = assay: Antifungal activity against Aspergillus niger IMI 149007; procedure, shortened: as §2

Structure (SMILES) | MIC (Staphylococcus aureus [1]) | MIC (Staphylococcus aureus [2]) | MIC (Staphylococcus aureus [3]) | MIC (Candida albicans) | MIC (Staphylococcus aureus [4]) | MIC (Staphylococcus aureus [5]) | MIC [6] | MIC (Staphylococcus aureus [7]) | MIC (Enterococcus faecalis) | MIC (Aspergillus niger)
CSc1ccc(/C=C/c2ccc3cc(C(=O)Nc4cc(C(=O)Nc5cc(C(=O)NCCN6CCOCC6)n(C)c5)n(C)c4)ccc3n2)cc1 | > 64 µg/mL | > 64 µg/mL | 4 µg/mL (≈ 5.9 µM) | > 50 µg/mL | > 50 µg/mL | > 64 µg/mL | > 50 µg/mL | > 64 µg/mL | > 50 µg/mL | > 50 µg/mL
CN(C)CCCNC(=O)c1cc(NC(=O)c2cc(NC(=O)c3cc(NC(=N)c4ccc5ccccc5n4)cn3C)cn2C)cn1C | > 64 µg/mL | > 64 µg/mL | > 64 µg/mL | 50 µg/mL (≈ 80.3 µM) | > 50 µg/mL | > 64 µg/mL | > 50 µg/mL | > 64 µg/mL | 50 µg/mL (≈ 80.3 µM) | 50 µg/mL (≈ 80.3 µM)
CC(C)c1sc(NC(=O)c2cc(NC(=O)c3cc(NC(=O)c4cccc(Cl)c4)cn3C)cn2C)nc1C(=O)NCCCN(C)C | 2 µg/mL (≈ 3.06 µM) | 11 µg/mL (≈ 16.8 µM) | 11 µg/mL (≈ 16.8 µM) | > 50 µg/mL | 13 µg/mL (≈ 19.9 µM) | 0.5 µg/mL (≈ 0.765 µM) | > 50 µg/mL | 11 µg/mL (≈ 16.8 µM) | 6 µg/mL (≈ 9.19 µM) | > 50 µg/mL
CC(C)CCc1sc(NC(=O)c2cc3ccccc3cn2)nc1C(=O)Nc1cc(C(=O)NCCCN(C)C)n(C)c1 | 32 µg/mL (≈ 55.6 µM) | 32 µg/mL (≈ 55.6 µM) | 32 µg/mL (≈ 55.6 µM) | > 50 µg/mL | > 50 µg/mL | 32 µg/mL (≈ 55.6 µM) | > 50 µg/mL | 32 µg/mL (≈ 55.6 µM) | > 50 µg/mL | > 50 µg/mL
COc1cccc(C(=N)Nc2cc(C(=O)Nc3cc(C(=O)Nc4nc(C(=O)NCCN5CCOCC5)c(C(C)C)s4)n(C)c3)n(C)c2)c1 | 32 µg/mL (≈ 47.4 µM) | 32 µg/mL (≈ 47.4 µM) | 16 µg/mL (≈ 23.7 µM) | > 50 µg/mL | > 50 µg/mL | 32 µg/mL (≈ 47.4 µM) | > 50 µg/mL | 64 µg/mL (≈ 94.7 µM) | > 50 µg/mL | > 50 µg/mL
CN(C)CCCNC(=O)c1cc(NC(=O)c2cc(NC(=O)c3ccc(/C=C/c4cnc5ccccc5c4)cc3)cn2C)cn1C | 25 µg/mL (≈ 41.4 µM) | 25 µg/mL (≈ 41.4 µM) | 25 µg/mL (≈ 41.4 µM) | > 50 µg/mL | 32 µg/mL (≈ 53 µM) | 25 µg/mL (≈ 41.4 µM) | > 50 µg/mL | 25 µg/mL (≈ 41.4 µM) | 13 µg/mL (≈ 21.5 µM) | > 50 µg/mL
Cn1cc(NC(=O)c2cc(NC(=O)c3cc(/C=C/c4ccc5ccccc5n4)cn3C)cn2C)cc1C(=O)NCCN1CCOCC1 | 16 µg/mL (≈ 25.2 µM) | 64 µg/mL (≈ 101 µM) | 4 µg/mL (≈ 6.3 µM) | > 50 µg/mL | 13 µg/mL (≈ 20.5 µM) | 32 µg/mL (≈ 50.4 µM) | > 50 µg/mL | 64 µg/mL (≈ 101 µM) | 13 µg/mL (≈ 20.5 µM) | > 50 µg/mL
Cn1cc(NC(=O)c2cc(NC(=O)c3ccc(/C=C/c4ccncc4)cc3)cn2C)cc1C(=O)NCCN1CCOCC1 | 0.5 µg/mL (≈ 0.86 µM) | 1 µg/mL (≈ 1.72 µM) | 0.5 µg/mL (≈ 0.86 µM) | 50 µg/mL (≈ 86 µM) | 2 µg/mL (≈ 3.44 µM) | 1 µg/mL (≈ 1.72 µM) | > 50 µg/mL | 2 µg/mL (≈ 3.44 µM) | 25 µg/mL (≈ 43 µM) | > 50 µg/mL
CC(=N)Nc1cc(C(=O)Nc2cc(C(=O)Nc3nc(C(=O)NCCN4CCOCC4)c(C(C)C)s3)n(C)c2)n(C)c1 | > 64 µg/mL | > 64 µg/mL | 64 µg/mL (≈ 110 µM) | > 50 µg/mL | > 50 µg/mL | > 64 µg/mL | > 50 µg/mL | > 64 µg/mL | > 50 µg/mL | > 50 µg/mL
COc1cccc(/C=C/c2cccc(C(=O)Nc3cc(C(=O)Nc4nc(C(=O)NCCCN(C)C)c(CCC(C)C)s4)n(C)c3)c2)c1 | 32 µg/mL (≈ 48.7 µM) | 32 µg/mL (≈ 48.7 µM) | 32 µg/mL (≈ 48.7 µM) | > 50 µg/mL | > 50 µg/mL | 32 µg/mL (≈ 48.7 µM) | > 50 µg/mL | 32 µg/mL (≈ 48.7 µM) | > 50 µg/mL | > 50 µg/mL
CC(C)CCn1cc(NC(=O)c2cc(NC(=O)c3ccc4c(c3)OCO4)cn2C)cc1C(=O)Nc1cc(C(=O)NCCCN(C)C)n(C)c1 | 16 µg/mL (≈ 23.8 µM) | 16 µg/mL (≈ 23.8 µM) | 8 µg/mL (≈ 11.9 µM) | > 50 µg/mL | 50 µg/mL (≈ 74.3 µM) | 16 µg/mL (≈ 23.8 µM) | > 50 µg/mL | 16 µg/mL (≈ 23.8 µM) | > 50 µg/mL | > 50 µg/mL
Cn1cc(NC(=O)c2cc(NC(=O)c3cc(/C=C/c4cnc5ccccc5c4)cn3C)cn2C)cc1C(=O)NCCN1CCOCC1 | 16 µg/mL (≈ 25.2 µM) | > 64 µg/mL | 4 µg/mL (≈ 6.3 µM) | > 50 µg/mL | > 50 µg/mL | > 64 µg/mL | > 50 µg/mL | > 64 µg/mL | > 50 µg/mL | > 50 µg/mL
Cn1cc(NC(=O)c2cc(NC(=O)c3cc(NC(=O)c4cccc(Cl)c4)cn3C)cn2C)cc1C(=O)NCCc1ccccn1 | > 64 µg/mL | > 64 µg/mL | > 64 µg/mL | > 50 µg/mL | > 50 µg/mL | > 64 µg/mL | > 50 µg/mL | > 64 µg/mL | > 50 µg/mL | > 50 µg/mL
Cn1cc(NC(=O)c2cc(NC(=O)c3ccc(/C=C/c4cccnc4)cc3)cn2C)cc1C(=O)NCCN1CCOCC1 | 1 µg/mL (≈ 1.72 µM) | 4 µg/mL (≈ 6.88 µM) | 2 µg/mL (≈ 3.44 µM) | > 50 µg/mL | 35 µg/mL (≈ 60.2 µM) | 8 µg/mL (≈ 13.8 µM) | > 50 µg/mL | 8 µg/mL (≈ 13.8 µM) | 35 µg/mL (≈ 60.2 µM) | > 50 µg/mL
COc1cccc(C(=N)Nc2cc(C(=O)Nc3cc(C(=O)Nc4cc(C(=O)NCCc5ccccn5)n(C)c4)n(C)c3)n(C)c2)c1 | > 64 µg/mL | > 64 µg/mL | > 64 µg/mL | > 50 µg/mL | 50 µg/mL (≈ 80.4 µM) | > 64 µg/mL | > 50 µg/mL | > 64 µg/mL | > 50 µg/mL | > 50 µg/mL
COc1ccc(/C=C/c2ccc3cc(C(=O)Nc4cc(C(=O)Nc5cc(C(=O)NCCN6CCOCC6)n(C)c5)n(C)c4)ccc3n2)cc1 | > 64 µg/mL | > 64 µg/mL | 4 µg/mL (≈ 6.04 µM) | > 50 µg/mL | > 50 µg/mL | > 64 µg/mL | > 50 µg/mL | > 64 µg/mL | 25 µg/mL (≈ 37.8 µM) | 50 µg/mL (≈ 75.6 µM)
CC(C)CCc1sc(NC(=O)c2cc(NC(=O)c3cc4ccccc4cn3)cn2C)nc1C(=O)NCCCN(C)C | > 64 µg/mL | > 64 µg/mL | > 64 µg/mL | > 50 µg/mL | 50 µg/mL (≈ 86.8 µM) | > 64 µg/mL | > 50 µg/mL | > 64 µg/mL | 50 µg/mL (≈ 86.8 µM) | > 50 µg/mL
Cn1cc(NC(=O)c2cc(NC(=O)c3csc(/C=C/c4ccc5ccccc5n4)n3)cn2C)cc1C(=O)NCCN1CCOCC1 | 8 µg/mL (≈ 12.5 µM) | 8 µg/mL (≈ 12.5 µM) | 8 µg/mL (≈ 12.5 µM) | > 50 µg/mL | 3 µg/mL (≈ 4.7 µM) | 8 µg/mL (≈ 12.5 µM) | > 50 µg/mL | 8 µg/mL (≈ 12.5 µM) | 25 µg/mL (≈ 39.1 µM) | > 50 µg/mL
